Experimental data: ChEMBL document CHEMBL5385966, “Synthesis and biological evaluation of new naphthalimide-thiourea derivatives as potent antimicrobial agents active against multidrug-resistant Staphylococcus aureus and Mycobacterium tuberculosis” (RSC Med Chem, 2024)
Converted amounts (≈) assume the structure as drawn. The source made the active and inactive calls. The calls are words filed in the database; no cut-off is given here.

Key:
Staphylococcus aureus [1] = experiment: Antibacterial activity against methicillin-sensitive Staphylococcus aureus ATCC 29213 clinical isolate assessed as bacterial growth inhibition incubated for 16 to 18 hrs by CLSI based antibiotic susceptibility testing method; type: functional; conditions: time 16-18 hrs
In short: (§1)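 Broth microdilution in cation-adjusted Mueller-Hinton broth. Compounds were tested at […], with levofloxacin as reference and medium-only controls. Plates were incubated at 37 °C for 16-18 h. MIC was the lowest concentration with no visible growth; three independent determinations, each in duplicate.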

Staphylococcus aureus [2] = experiment: Antibacterial activity against methicillin/ceftriaxone/meropenem/gentamycin/linezolid-resistant Staphylococcus aureus NRS10100 clinical isolate assessed as bacterial growth inhibition incubated for 16 to 18 hrs by CLSI based antibiotic susceptibility testing method; type: functional; conditions: time 16-18 hrs; in short: as §1
Staphylococcus aureus [3] = experiment: Antibacterial activity against methicillin/ceftriaxone/meropenem/gentamycin/linezolid-resistant Staphylococcus aureus NRS10119 clinical isolate assessed as bacterial growth inhibition incubated for 16 to 18 hrs by CLSI based antibiotic susceptibility testing method; type: functional; conditions: time 16-18 hrs; in short: as §1
Staphylococcus aureus [4] = experiment: Antibacterial activity against methicillin/ceftriaxone/meropenem-resistant Staphylococcus aureus NRS10129 clinical isolate assessed as bacterial growth inhibition incubated for 16 to 18 hrs by CLSI based antibiotic susceptibility testing method; type: functional; conditions: time 16-18 hrs; in short: as §1
Staphylococcus aureus [5] = experiment: Antibacterial activity against methicillin/ceftriaxone/meropenem-resistant Staphylococcus aureus NRS10186 clinical isolate assessed as bacterial growth inhibition incubated for 16 to 18 hrs by CLSI based antibiotic susceptibility testing method; type: functional; conditions: time 16-18 hrs; in short: as §1
Staphylococcus aureus [6] = experiment: Antibacterial activity against methicillin/ceftriaxone/meropenem-resistant Staphylococcus aureus NRS10191 clinical isolate assessed as bacterial growth inhibition incubated for 16 to 18 hrs by CLSI based antibiotic susceptibility testing method; type: functional; conditions: time 16-18 hrs; in short: as §1
Staphylococcus aureus [7] = experiment: Antibacterial activity against methicillin/ceftriaxone/meropenem-resistant Staphylococcus aureus NRS10192 clinical isolate assessed as bacterial growth inhibition incubated for 16 to 18 hrs by CLSI based antibiotic susceptibility testing method; type: functional; conditions: time 16-18 hrs; in short: as §1
Staphylococcus aureus [8] = experiment: Antibacterial activity against methicillin/ceftriaxone/meropenem-resistant Staphylococcus aureus NRS10193 clinical isolate assessed as bacterial growth inhibition incubated for 16 to 18 hrs by CLSI based antibiotic susceptibility testing method; type: functional; conditions: time 16-18 hrs; in short: as §1
Staphylococcus aureus [9] = experiment: Antibacterial activity against methicillin/ceftriaxone-resistant Staphylococcus aureus NRS10194 clinical isolate assessed as bacterial growth inhibition incubated for 16 to 18 hrs by CLSI based antibiotic susceptibility testing method; type: functional; conditions: time 16-18 hrs; in short: as §1
Staphylococcus aureus [10] = experiment: Antibacterial activity against methicillin/ceftriaxone/meropenem-resistant Staphylococcus aureus NRS10198 clinical isolate assessed as bacterial growth inhibition incubated for 16 to 18 hrs by CLSI based antibiotic susceptibility testing method; type: functional; conditions: time 16-18 hrs; in short: as §1
Staphylococcus aureus [11] = experiment: Antibacterial activity against methicillin/ceftriaxone/meropenem/gentamycin/vancomycin/teicoplanin-resistant Staphylococcus aureus VRS1 clinical isolate assessed as bacterial growth inhibition incubated for 16 to 18 hrs by CLSI based antibiotic susceptibility testing method; type: functional; conditions: time 16-18 hrs; in short: as §1
Staphylococcus aureus [12] = experiment: Antibacterial activity against methicillin/ceftriaxone/meropenem/vancomycin/teicoplanin-resistant Staphylococcus aureus VRS4 clinical isolate assessed as bacterial growth inhibition incubated for 16 to 18 hrs by CLSI based antibiotic susceptibility testing method; type: functional; conditions: time 16-18 hrs; in short: as §1
Staphylococcus aureus [13] = experiment: Antibacterial activity against methicillin/ceftriaxone/meropenem/vancomycin/teicoplanin-resistant Staphylococcus aureus VRS12 clinical isolate assessed as bacterial growth inhibition incubated for 16 to 18 hrs by CLSI based antibiotic susceptibility testing method; type: functional; conditions: time 16-18 hrs; in short: as §1
Staphylococcus aureus [14] = experiment: Antibacterial activity against Staphylococcus aureus ATCC 29213 assessed as bacterial growth inhibition incubated for 16 to 18 hrs by CLSI based antibiotic susceptibility testing method; type: functional; conditions: time 16-18 hrs; in short: as §1
[15] = tested on: Mycobacterium tuberculosis; experiment: Antimycobacterial activity against Mycobacterium tuberculosis H37Rv ATCC 27294 assessed as bacterial growth inhibition incubated for 7 days by resazurin dye based broth microdilution method; type: functional; conditions: H37Rv ATCC 27294, 168 h, time 7 day
In short: (§2)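 Broth microdilution in Middlebrook 7H9 with 10% ADC-Tween-80 (0.2% glycerol, 0.05% Tween-80), inoculum ~10⁶ cfu/mL. Compounds came from 10 mg/mL DMSO stocks and were tested as two-fold serial dilutions at 37 °C, 7 days for M. tuberculosis H37Rv and 72 h for NTM. Growth was read visually with PrestoBlue resazurin dye; MIC was the lowest concentration preventing growth. Triplicate determinations, each in duplicate.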

Escherichia coli = experiment: Antibacterial activity against Escherichia coli ATCC 25922 assessed as bacterial growth inhibition incubated for 16 to 18 hrs by CLSI based antibiotic susceptibility testing method; type: functional, organism-based; conditions: time 16-18 hrs; in short: as §1
Klebsiella pneumoniae = experiment: Antibacterial activity against Klebsiella pneumoniae BAA 1705 assessed as bacterial growth inhibition incubated for 16 to 18 hrs by CLSI based antibiotic susceptibility testing method; type: functional, organism-based; conditions: time 16-18 hrs; in short: as §1
Acinetobacter baumannii = experiment: Antibacterial activity against Acinetobacter baumannii BAA 1605 assessed as bacterial growth inhibition incubated for 16 to 18 hrs by CLSI based antibiotic susceptibility testing method; type: functional, organism-based; conditions: time 16-18 hrs; in short: as §1
Pseudomonas aeruginosa = experiment: Antibacterial activity against Pseudomonas aeruginosa ATCC 27853 assessed as bacterial growth inhibition incubated for 16 to 18 hrs by CLSI based antibiotic susceptibility testing method; type: functional, organism-based; conditions: time 16-18 hrs; in short: as §1
[16] = tested on: Mycobacteroides abscessus; experiment: Antimycobacterial activity against Mycobacterium abscessus ATCC 19977 assessed as bacterial growth inhibition incubated for 72 hrs by resazurin dye based broth microdilution method; type: functional, organism-based; in short: as §2
[17] = tested on: Mycolicibacterium fortuitum; experiment: Antimycobacterial activity against Mycobacterium fortuitum ATCC 6841 assessed as bacterial growth inhibition incubated for 72 hrs by resazurin dye based broth microdilution method; type: functional, organism-based; in short: as §2
Mycobacteroides chelonae = experiment: Antimycobacterial activity against Mycobacteroides chelonae ATCC 35752 assessed as bacterial growth inhibition incubated for 72 hrs by resazurin dye based broth microdilution method; type: functional, organism-based; in short: as §2

| Compound | MIC (Staphylococcus aureus [11]) | MIC (Staphylococcus aureus [12]) | MIC (Staphylococcus aureus [13]) | MIC (Staphylococcus aureus [14]) | MIC [15] | growth inhibition (GI) (Escherichia coli) | growth inhibition (GI) (Klebsiella pneumoniae) | growth inhibition (GI) (Acinetobacter baumannii) | growth inhibition (GI) (Pseudomonas aeruginosa) | growth inhibition (GI) [16] | growth inhibition (GI) [17] | growth inhibition (GI) (Mycobacteroides chelonae) | further results |
| --- | --- | --- | --- | --- | --- | --- | --- | --- | --- | --- | --- | --- | --- |
| C[C@@H](O)[C@H]1C(=O)N2C(C(=O)O)=C(S[C@@H]3CN[C@H](C(=O)N(C)C)C3)[C@H](C)[C@H]12 [MEROPENEM] | 64 µg/mL (≈ 167 µM) | 64 µg/mL (≈ 167 µM) | 8 µg/mL (≈ 20.9 µM) |  |  |  |  |  |  |  |  |  | MIC (Staphylococcus aureus [1]): 0.125 µg/mL (≈ 0.326 µM); MIC (Staphylococcus aureus [2]): 32 µg/mL (≈ 83.4 µM); MIC (Staphylococcus aureus [3]): 64 µg/mL (≈ 167 µM); MIC (Staphylococcus aureus [4]): 2 µg/mL (≈ 5.22 µM); MIC (Staphylococcus aureus [5]): 4 µg/mL (≈ 10.4 µM); MIC (Staphylococcus aureus [6]): 64 µg/mL (≈ 167 µM); MIC (Staphylococcus aureus [7]): 4 µg/mL (≈ 10.4 µM); MIC (Staphylococcus aureus [8]): 64 µg/mL (≈ 167 µM); MIC (Staphylococcus aureus [9]): 1 µg/mL (≈ 2.61 µM); MIC (Staphylococcus aureus [10]): 64 µg/mL (≈ 167 µM) |
| C[C@H]1COc2c(N3CCN(C)CC3)c(F)cc3c(=O)c(C(=O)O)cn1c23 [LEVOFLOXACIN ANHYDROUS] | 32 µg/mL (≈ 88.6 µM) | > 64 µg/mL | 32 µg/mL (≈ 88.6 µM) | 0.063 µg/mL (≈ 0.174 µM) | 0.6 µg/mL (≈ 1.66 µM) | inactive | inactive | inactive | inactive | inactive | inactive | inactive | MIC (Staphylococcus aureus [1]): 0.25 µg/mL (≈ 0.692 µM); MIC (Staphylococcus aureus [2]): 0.125 µg/mL (≈ 0.346 µM); MIC (Staphylococcus aureus [3]): 16 µg/mL (≈ 44.3 µM); MIC (Staphylococcus aureus [4]): 0.25 µg/mL (≈ 0.692 µM); MIC (Staphylococcus aureus [5]): 4 µg/mL (≈ 11.1 µM); MIC (Staphylococcus aureus [6]): 16 µg/mL (≈ 44.3 µM); MIC (Staphylococcus aureus [7]): 8 µg/mL (≈ 22.1 µM); MIC (Staphylococcus aureus [8]): 32 µg/mL (≈ 88.6 µM); MIC (Staphylococcus aureus [9]): 0.125 µg/mL (≈ 0.346 µM); MIC (Staphylococcus aureus [10]): 32 µg/mL (≈ 88.6 µM) |
| CN[C@H](CC(C)C)C(=O)N[C@H]1C(=O)N[C@@H](CC(N)=O)C(=O)N[C@H]2C(=O)N[C@H]3C(=O)N[C@H](C(=O)N[C@H](C(=O)O)c4cc(O)cc(O)c4-c4cc3ccc4O)[C@H](O)c3ccc(c(Cl)c3)Oc3cc2cc(c3O[C@@H]2O[C@H](CO)[C@@H](O)[C@H](O)[C@H]2O[C@H]2C[C@](C)(N)[C@H](O)[C@H](C)O2)Oc2ccc(cc2Cl)[C@H]1O [VANCOMYCIN] | > 64 µg/mL | > 64 µg/mL | > 64 µg/mL |  |  |  |  |  |  |  |  |  |  |
| O=C1c2cccc3cccc(c23)C(=O)N1CCN1CCN(C(=S)Nc2ccccc2Cl)CC1 |  |  |  | > 64 µg/mL | > 64 µg/mL | inactive | inactive | inactive | inactive | inactive | inactive | inactive |  |
| O=C(CN1C(=O)c2cccc3cccc(c23)C1=O)NC1CCN(C(=S)Nc2ccc(Cl)cc2)CC1 |  |  |  | > 64 µg/mL | > 64 µg/mL | inactive | inactive | inactive | inactive | inactive | inactive | inactive |  |
| O=C(CN1C(=O)c2cccc3cccc(c23)C1=O)N1CCN(C(=S)Nc2ccc(Cl)cc2)CC1 |  |  |  | > 64 µg/mL | 8 µg/mL (≈ 16.2 µM) | inactive | inactive | inactive | inactive | inactive | inactive | inactive |  |
| Cc1ccc(NC(=S)N2CCN(C(=O)CCN3C(=O)c4cccc5cccc(c45)C3=O)CC2)cc1 |  |  |  | > 64 µg/mL | > 64 µg/mL | inactive | inactive | inactive | inactive | inactive | inactive | inactive |  |
